Columns and labels:
[1] = Oral bioavailability in Beagle dog measured up to 24 hrs by LC-MS analysis; type: ADME, organism-based, Canis lupus familiaris; conditions: in vivo
[2] = Volume of distribution at steady state in iv dosed Wistar rat measured up to 24 hrs by LC-MS analysis; type: ADME, organism-based; conditions: in vivo, read-out: Vdss
Summary of the method: (§1)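 Three animals per species and strain received an intravenous dose. Steady-state volume of distribution (L/kg) was derived from the blood concentration–time profile, alongside blood clearance and terminal half-life.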

[3] = Activation of recombinant rat sGC expressed in CHO cells by luminescence assay; type: cell-based; conditions: CHO
Summary of the method: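 Stable CHO reporter cell line overexpressing rat sGC; cGMP formation read as luminescence. EC50 from concentration–response. MEC taken as lowest concentration giving at least threefold increase in basal luminescence.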

[4] = target: T1, Guanylate cyclase soluble subunit alpha-1 (Rattus norvegicus) (UniProt P19686); assay: Activation of recombinant rat sGC alpha1 subunit expressed in CHO cells assessed as induction of [32P-cGMP] formation using alpha-[32P-GTP] as substrate measured after 6 mins by luminescence assay; type: cell-based; conditions: filed as activator
T1 sequence (whole entry): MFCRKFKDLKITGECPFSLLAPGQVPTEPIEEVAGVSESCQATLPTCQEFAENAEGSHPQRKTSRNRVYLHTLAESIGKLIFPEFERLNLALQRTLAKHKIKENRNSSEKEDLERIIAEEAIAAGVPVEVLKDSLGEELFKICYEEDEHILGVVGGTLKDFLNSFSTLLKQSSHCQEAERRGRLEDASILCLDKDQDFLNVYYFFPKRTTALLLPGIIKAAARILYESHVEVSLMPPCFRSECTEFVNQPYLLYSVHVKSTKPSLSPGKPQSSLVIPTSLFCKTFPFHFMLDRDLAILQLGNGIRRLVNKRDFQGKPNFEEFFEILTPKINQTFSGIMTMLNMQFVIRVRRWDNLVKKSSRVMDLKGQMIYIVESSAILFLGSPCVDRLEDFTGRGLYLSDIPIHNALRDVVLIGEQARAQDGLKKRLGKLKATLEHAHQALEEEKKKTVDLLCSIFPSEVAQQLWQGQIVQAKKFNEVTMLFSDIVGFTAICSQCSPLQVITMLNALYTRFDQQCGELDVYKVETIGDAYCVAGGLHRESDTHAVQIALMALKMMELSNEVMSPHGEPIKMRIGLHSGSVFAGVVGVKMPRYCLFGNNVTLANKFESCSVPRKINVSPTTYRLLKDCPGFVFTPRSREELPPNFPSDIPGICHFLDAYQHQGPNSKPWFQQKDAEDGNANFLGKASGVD

[5] = Plasma clearance in iv dosed Beagle dog measured up to 24 hrs by LC-MS analysis; type: ADME, organism-based, Canis lupus familiaris
[6] = Oral bioavailability in cynomolgus monkey measured up to 24 hrs by LC-MS analysis; type: ADME, organism-based, Macaca fascicularis; conditions: in vivo
[7] = target: T1, Guanylate cyclase soluble subunit alpha-1 (Rattus norvegicus); assay: Activation of recombinant rat sGC alpha1 subunit expressed in CHO cells assessed as induction of [32P-cGMP] formation by measuring efficacy using alpha-[32P-GTP] as substrate measured after 6 mins by luminescence assay relative to control; type: cell-based; conditions: filed as activator
[8] = Volume of distribution at steady state in iv dosed Beagle dog measured up to 24 hrs by LC-MS analysis; type: ADME, organism-based, Canis lupus familiaris; conditions: in vivo, read-out: Vdss; summary of the method: as §1
[9] = Plasma clearance in iv dosed cynomolgus monkey measured up to 24 hrs by LC-MS analysis; type: ADME, organism-based, Macaca fascicularis
[10] = Half life in iv dosed Wistar rat measured up to 24 hrs by LC-MS analysis; type: ADME, organism-based; conditions: in vivo
[11] = Clearance in Wistar rat at 0.3 mg/kg, iv measured up to 24 hrs by LC-MS analysis; type: ADME, organism-based; conditions: in vivo
Summary of the method: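 Rats dosed iv at 0.3 mg/kg; blood clearance determined.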

[12] = Half life in iv dosed cynomolgus monkey measured up to 24 hrs by LC-MS analysis; type: ADME, organism-based, Macaca fascicularis; conditions: in vivo
Cytochrome P450 1A2 = target: T2, Cytochrome P450 1A2 (Homo sapiens, UniProt P05177); assay: Induction of CYP1A2 in human hepatocytes at > 123 ng/ml using phenacetin as substrate incubated for 60 mins by LC-MS/MS analysis; type: ADME, cell-based, Hepatocyte; conditions: 1 h
T2 sequence (P05177 whole entry): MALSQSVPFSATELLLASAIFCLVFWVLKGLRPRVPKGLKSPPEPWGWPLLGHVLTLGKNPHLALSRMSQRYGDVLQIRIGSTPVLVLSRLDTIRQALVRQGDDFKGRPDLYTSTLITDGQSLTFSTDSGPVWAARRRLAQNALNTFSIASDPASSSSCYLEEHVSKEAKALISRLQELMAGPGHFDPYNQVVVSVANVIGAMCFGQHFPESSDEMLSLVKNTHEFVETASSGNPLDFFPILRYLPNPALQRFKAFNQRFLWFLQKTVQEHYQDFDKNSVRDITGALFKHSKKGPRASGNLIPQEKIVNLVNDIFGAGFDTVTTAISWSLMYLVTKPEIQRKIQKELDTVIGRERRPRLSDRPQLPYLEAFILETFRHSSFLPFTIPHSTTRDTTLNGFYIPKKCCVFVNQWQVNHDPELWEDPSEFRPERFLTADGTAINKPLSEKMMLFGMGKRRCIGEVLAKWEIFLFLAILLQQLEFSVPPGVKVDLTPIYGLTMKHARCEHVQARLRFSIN

[13] = Half life in iv dosed Beagle dog measured up to 24 hrs by LC-MS analysis; type: ADME, organism-based, Canis lupus familiaris; conditions: in vivo
[14] = Volume of distribution at steady state in iv dosed cynomolgus monkey measured up to 24 hrs by LC-MS analysis; type: ADME, organism-based, Macaca fascicularis; conditions: in vivo, read-out: Vdss; summary of the method: as §1
[15] = Induction of CYP3A4 in human hepatocytes using phenacetin as substrate incubated for 60 mins by LC-MS/MS analysis; conditions: 1 h
[16] = Oral bioavailability in Wistar rat measured up to 24 hrs by LC-MS analysis; type: ADME, organism-based; conditions: in vivo

In the case of `C[C@H]([C@H](C(=O)Nc1cc(C[C@H](C)C(=O)O)ccc1Cl)c1ccc(Cl)cc1)C(F)(F)F`, the bioavailability [1] is reported as 78%, the Vd [2] is reported as 2 L/kg and the EC50 [3] is reported as 43 nM. For the same compound, the MEC [4] was 10 nM, the clearance [5] was 6.33 mL/min/kg and the bioavailability [6] was 100%. For the same compound, the Efficacy [7] was 63%, the Vd [8] was 2.1 L/kg and the clearance [9] was 0.833 mL/min/kg. For the same compound, the half-life [10] was 13 h, the clearance [11] was 2.83 mL/min/kg and the half-life [12] was 8.3 h. The Activity (Cytochrome P450 1A2) was “Not Active”, the half-life [13] was 9.3 h and the Vd [14] was 0.55 L/kg. For the same compound, the Activity [15] was 266 nM and the bioavailability [16] was 100%.
